# Assay outcomes deposited in PubChem BioAssay by several laboratories.
# SIAE inh = human SIAE inhibitors, primary screen, biochemical, fluorescence polarization, FP-Rh probe, 1536-well HTS | Sialate O-acetylesterase (Homo sapiens), Q9HAT2 | SIAE FP-Rh probe binding | inhibition, % at 9.66 µM | actives 0.69% (n = 370,000) | AID 1053197, 2014;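 active = inhibition above a cutoff: mean of compounds within the control limits plus 3 SD of those, cut at about 17% in these data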;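 also: 0% = plate median of compound wells and 100% = probe without SIAE protein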
# TCR-CD3 inh = inhibitors of human TCR-CD3 interaction, primary screen, biochemical, fluorescence, TAMRA-labeled TCR probe. T-cell receptor (TCR). inhibition, % at 9.4 µM. actives 0.37% (n = 360,000). AID 651800, 2012; in the data active = inhibition above about 19%;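 also: recombinant mutant TCR 2C K166C tagged with TAMRA read by polarization; 0% = receptor in buffer alone and 100% = receptor with positive control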
# HTRA1 inhibitor = HTRA1 serine protease inhibitors, primary screen, biochemical, fluorescence polarization, HTS. Q92743. inhibition, % at 5.96 µM. actives 0.5% (n = 340,000). recombinant HTRA1, FP-rhodamine activity-based probe; in the data active = inhibition above about 36%;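 also: 0% = enzyme with DMSO and 100% = wells lacking enzyme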
# Target sequence (Q92743 whole entry, looked up): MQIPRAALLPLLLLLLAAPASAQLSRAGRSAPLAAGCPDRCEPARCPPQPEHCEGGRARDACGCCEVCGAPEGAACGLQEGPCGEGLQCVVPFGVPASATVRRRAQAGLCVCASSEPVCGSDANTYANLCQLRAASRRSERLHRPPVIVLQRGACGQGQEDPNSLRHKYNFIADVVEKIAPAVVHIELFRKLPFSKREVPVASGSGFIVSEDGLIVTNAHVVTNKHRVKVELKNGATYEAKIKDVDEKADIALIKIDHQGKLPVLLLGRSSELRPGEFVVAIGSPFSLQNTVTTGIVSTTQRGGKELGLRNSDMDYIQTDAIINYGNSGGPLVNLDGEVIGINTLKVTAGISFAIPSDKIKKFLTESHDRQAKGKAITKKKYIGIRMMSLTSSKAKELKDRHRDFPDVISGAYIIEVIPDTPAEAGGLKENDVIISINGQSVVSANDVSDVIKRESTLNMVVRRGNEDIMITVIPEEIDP
# ATG4B inhibitor = ATG4B protease inhibitors, primary screen, biochemical, fluorescence, uHTS; Cysteine protease ATG4B (Homo sapiens), Q9Y4P1; ATG4B cleavage of LC3-PLA2, NBD-HPC fluorescence, 1 h; inhibition, % at 8.33 µM; actives 0.51% (n = 340,000); AID 504462, 2011; in the data active = inhibition above about 40%
# PRMT1 inh = PRMT1 methyltransferase inhibitors, primary screen, biochemical, fluorescence polarization | inhibition, % at 2.79 µM | recombinant PRMT1, activity-based probe fluorescence polarization | Protein arginine N-methyltransferase 1 (Homo sapiens), Q99873 | actives 1.3% (n = 370,000);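 active = inhibition above about 21% made by adding two undisclosed values, limit read from the data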
# ABHD4 inh = ABHD4 inhibitors, primary screen, biochemical, fluorescence polarization, mouse. inhibition, % at 8.92 µM. actives 0.54% (n = 370,000). purified mABHD4, FP-Rh probe fluorescence polarization. (Lyso)-N-acylphosphatidylethanolamine lipase (Mus musculus), Q8VD66;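 active = inhibition exceeding the mean over every tested compound plus 3 SD, cut at about 30% in these data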;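 also: 0% = plate median of compound wells and 100% = S159A mutant with DMSO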
#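 Test system: mouse ABHD4 enzyme, wild type. Reagent: FP-Rh fluorescent activity-based probe, added after compound pre-incubation. Timing: pre-incubation 45 min, probe exposure 60 min, at 25 °C. Technique: FP readout, ex 525 nm / em 598 nm. Benchmarks: high control S159A mutant with DMSO, low control median of compound wells.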
# SIAE inh conf = human SIAE inhibitors, retest, confirmation, biochemical, fluorescence polarization, FP-Rh probe, triplicate; shares compounds with SIAE inh; actives 13% (n = 2,300); AID 1117263, 2014; SIAE FP-Rh activity-based probe; inhibition, % at 9.66 µM;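 active = mean inhibition of the replicates above the hit cutoff set in the primary screen, cut at about 17% in these data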;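 also: 0% = SIAE with DMSO and probe and 100% = probe without SIAE; inhibitors lower polarization as more probe stays unbound to SIAE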
# Active calls of the source: *; x = no result shown. Shown are actives, neighbours in structure and some others; about 2.9% of the full set was active somewhere.
SMILES,SIAE inh,TCR-CD3 inh,HTRA1 inhibitor,ATG4B inhibitor,PRMT1 inh,ABHD4 inh,SIAE inh conf
COC(=O)[C@]12C[C@H](CC(=O)N3CCN(C(=O)c4ccco4)CC3)C(=O)N(Cc3ccccc3)C1=C[C@H](COCc1ccccc1)O[C@@H]2C,-10,x,x,x,2,3,x
O=c1oc(-c2cccs2)nc2sc3c(c12)CCCC3,-3,-7,-2,-5,0,5,x
CCCC/C=C1/C(c2ccccc2)N(Cc2ccc(OC)cc2OC)C2=NC(c3ccccc3)CC(=O)N21 (configuration not stated),1,x,x,x,1,-4,x
COc1ccc(/C=C/C(=O)NC(=S)NNC(=O)c2cccnc2)cc1,21*,17,2,-7,-2,11,1
COC(=O)[C@]12C[C@H](CC(=O)N3CCCC3)C(=O)N(Cc3ccco3)C1=C[C@H](COCc1ccccc1)O[C@@H]2C,2,x,x,x,-2,-4,x
N=C1N(C(=O)OCc2ccccc2)/C(=C\C2=CCCCC2)C(Cc2ccccc2)N1Cc1ccccc1 (configuration not stated),4,x,x,x,1,13,x
COc1cccc(N(C)C(=O)[C@@H](C2CC2)[C@@H](O)c2ccc3ccccc3c2)c1,3,x,x,x,-1,-1,x
C#CCNC(=O)C[C@H]1C[C@@]2(C(=O)OCC)CCCC3=C2N(CCC3)C1=O,4,x,x,x,-1,1,x
Cc1cccc(-n2c(C)cc(/C=C3\C(=N)N4N=C(CC(C)C)SC4=NC3=O)c2C)c1,-2,7,6,12,1,-1,x
c1ccc2c(c1)ncc1cccn12,-1,0,-6,-6,-1,-1,x
O=C1[C@@H]2CSCN2C(=O)CN1Cc1c(F)cccc1Cl,-1,2,6,4,1,5,x
N#Cc1cc2c(nc1SCC(=O)Nc1sc3c(c1C#N)CCC3)CCC2,-4,-3,4,-6,-1,-4,x
COC(=O)[C@]12C[C@H](CC(=O)NCCCN3CCCC3=O)C(=O)N(Cc3ccccc3)C1=C[C@H](C(C)C)O[C@@H]2C1CC1,20*,7,x,x,-1,3,-3
CCOCN(C(=O)Cn1cnc2ccccc21)c1c(C)cccc1CC,18*,-5,-3,-2,-1,3,-2
Cc1ccc(-n2nc(C)c3c2OC(N)=C(C#N)C3c2ccncc2)cc1 (configuration not stated),19*,3,9,1,2,22,5
O=C(NC(=S)Nc1nc(-c2ccccc2)cs1)c1cccs1,-1,1,-6,9,-3,-3,x
COc1cccc(C(=O)C2CCCN(Cc3cn(CC(N)=O)c4ccccc34)C2)c1 (configuration not stated),19*,-3,3,27,-5,-5,0
CC(C)=CCc1c2c(c3occ(-c4ccc(O)cc4)c(=O)c3c1O)C=CC(C)(C)O2,-12,2,-8,0,1,-17,x
CCOC(=O)c1cc(N2CCCCC2)nc2ccccc12,0,7,-9,-2,-5,-4,x
Brc1ccc(-c2ccc3c(n2)CCCN3Cc2ccccn2)cc1,-7,2,x,x,2,-8,x
COC(=O)CNC(=O)CNC1(C(=O)NCCc2c[nH]c3ccccc23)CCCCC1,9,x,x,x,5,-3,x
S=C(NCCCn1ccnc1)Nc1cccc(Cl)c1,20*,7,0,4,-3,-1,0
O=C(CSc1n[nH]c(-c2cccnc2)n1)OC1CCCCC1,18*,-4,-3,-11,2,-4,-3
O=C(c1cccc(S(=O)(=O)N2CCCCCC2)c1)N1CCN(c2ccccc2)CC1,17*,10,-1,-6,-7,-1,-1
O=C(Cc1cccs1)NCCN1CCOCC1,22*,2,4,0,-2,-3,1
SMILES,SIAE inh,TCR-CD3 inh,HTRA1 inhibitor,ATG4B inhibitor,PRMT1 inh,ABHD4 inh,SIAE inh conf
O=C(NCCc1c[nH]c2ccccc12)OCc1cn(-c2cccc(Cl)c2)nn1,2,x,x,x,0,-4,x
Nc1sccc1C(=O)NCCN1CCOCC1,19*,0,x,x,10,11,2
CCc1ccc(/C=C2/SC(N3CCOCC3)=NC2=O)cc1,18*,-4,-2,-12,3,-3,4
Oc1ccc(-c2cn3ccccc3n2)cc1O,-4,19,12,10,4,21,x
COc1ccc(/C=N/Nc2nc3ccccc3[nH]2)c(OC)c1OC,21*,0,10,-12,-2,8,4
O=C(Nc1nc(-c2cccnc2)cs1)c1cccc([N+](=O)[O-])c1,-4,-3,-1,1,-1,-2,x
CCNc1nc(NCC)nc(N/N=C/c2ccc(O)c(O)c2)n1,18*,8,32,-11,-1,13,2
COC(=O)C1=C(C)N(Cc2ccc(C(F)(F)F)cc2)C(=NCc2ccc3c(c2)OCO3)NC1c1cccc(Cl)c1 (configuration not stated),7,1,x,x,-1,29,x
COc1ccc(-c2csc(NC(=O)Nc3ccccc3)n2)cc1,44*,-5,13,-8,1,-2,14
CCOC(=O)c1sc2nc(CC(=O)OC)nc(NCC(=O)OC)c2c1C,-5,1,0,-3,3,0,x
CCOC(=O)c1c(C)oc2cc(Cl)c(O)c(CN(C)C)c12,-5,-3,3,-8,8,-4,x
O=C(CCCCCN1C(=O)c2ccccc2C1=O)Nc1cccc(O)c1,3,6,3,-4,-1,0,x
O=C(NCCc1ccccc1)c1ccc(=O)oc1,7,-9,5,-9,-1,5,x
Cc1ccc(-c2nc3c(Cl)cc(C(F)(F)F)cn3c2Cc2ccccc2C(F)(F)F)cc1,-13,1,x,x,1,-25,x
C=CCn1c(SCC(=O)N(CC)C2CCS(=O)(=O)C2)nc2sc3c(c2c1=O)CCC3 (configuration not stated),18*,0,-5,-7,-1,2,9
